Reference: ChEMBL document CHEMBL3758120, “Synthesis and Mechanism Studies of 1,3-Benzoazolyl Substituted Pyrrolo[2,3-b]pyrazine Derivatives as Nonintercalative Topoisomerase II Catalytic Inhibitors” (J Med Chem, 2016)
Active and inactive are the calls of the source. No cut-off for these calls is given here.

What was measured:
A549 = test: Antiproliferative activity against human A549 cells after 48 hrs by MTT assay; format: functional, cell-based; settings: A549, 48 h
How it was run: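 Cells seeded at 5000 per well and left overnight, then exposed to increasing concentrations (0-50 μM) for 48 h. […] HL-60/MX2 is a mitoxantrone-selected HL-60 derivative with reduced Topo IIα/β.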

Escherichia coli = test: Binding affinity to Escherichia coli pBR322 DNA assessed as intercalation of pBR322 DNA at 0.1 to 100 uM by fluorescence based ethidium bromide displacement assay
How it was run: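 Increasing concentrations added to 20 nM pBR322 plasmid with 2.5 μM ethidium bromide in 10 mM HEPES pH 7.9, 100 mM KCl, 5 mM MgCl2, 0.1 mM EDTA. Fluorescence emission spectra recorded (excitation 510 nm, emission max 595 nm) at each concentration; mAMSA used as intercalating reference.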

Calf thymus DNA = test: Binding affinity to calf thymus DNA by UV-visible spectrophotometric analysis; format: nucleic-acid assay; settings: Bos taurus
How it was run: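 Compound fixed at 5 μM in DPBS pH 7.4 with 1% DMSO, titrated with CT-DNA (0–25 μM; concentration from A260, ε 13 200 M(bp)⁻¹cm⁻¹; A260/280 1.8–1.9). After 20 min equilibration at room temperature, absorption spectra recorded over 300–500 nm.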

[1] = target: T1, DNA topoisomerase 2-alpha (Homo sapiens, UniProt P11388); test: Inhibition of purified human topoisomerase 2-mediated relaxation of supercoiled pBR322 DNA at 50 uM incubated for 30 mins in presence of 4 mM ATP by agarose gel electrophoresis
T1 sequence (P11388 whole entry): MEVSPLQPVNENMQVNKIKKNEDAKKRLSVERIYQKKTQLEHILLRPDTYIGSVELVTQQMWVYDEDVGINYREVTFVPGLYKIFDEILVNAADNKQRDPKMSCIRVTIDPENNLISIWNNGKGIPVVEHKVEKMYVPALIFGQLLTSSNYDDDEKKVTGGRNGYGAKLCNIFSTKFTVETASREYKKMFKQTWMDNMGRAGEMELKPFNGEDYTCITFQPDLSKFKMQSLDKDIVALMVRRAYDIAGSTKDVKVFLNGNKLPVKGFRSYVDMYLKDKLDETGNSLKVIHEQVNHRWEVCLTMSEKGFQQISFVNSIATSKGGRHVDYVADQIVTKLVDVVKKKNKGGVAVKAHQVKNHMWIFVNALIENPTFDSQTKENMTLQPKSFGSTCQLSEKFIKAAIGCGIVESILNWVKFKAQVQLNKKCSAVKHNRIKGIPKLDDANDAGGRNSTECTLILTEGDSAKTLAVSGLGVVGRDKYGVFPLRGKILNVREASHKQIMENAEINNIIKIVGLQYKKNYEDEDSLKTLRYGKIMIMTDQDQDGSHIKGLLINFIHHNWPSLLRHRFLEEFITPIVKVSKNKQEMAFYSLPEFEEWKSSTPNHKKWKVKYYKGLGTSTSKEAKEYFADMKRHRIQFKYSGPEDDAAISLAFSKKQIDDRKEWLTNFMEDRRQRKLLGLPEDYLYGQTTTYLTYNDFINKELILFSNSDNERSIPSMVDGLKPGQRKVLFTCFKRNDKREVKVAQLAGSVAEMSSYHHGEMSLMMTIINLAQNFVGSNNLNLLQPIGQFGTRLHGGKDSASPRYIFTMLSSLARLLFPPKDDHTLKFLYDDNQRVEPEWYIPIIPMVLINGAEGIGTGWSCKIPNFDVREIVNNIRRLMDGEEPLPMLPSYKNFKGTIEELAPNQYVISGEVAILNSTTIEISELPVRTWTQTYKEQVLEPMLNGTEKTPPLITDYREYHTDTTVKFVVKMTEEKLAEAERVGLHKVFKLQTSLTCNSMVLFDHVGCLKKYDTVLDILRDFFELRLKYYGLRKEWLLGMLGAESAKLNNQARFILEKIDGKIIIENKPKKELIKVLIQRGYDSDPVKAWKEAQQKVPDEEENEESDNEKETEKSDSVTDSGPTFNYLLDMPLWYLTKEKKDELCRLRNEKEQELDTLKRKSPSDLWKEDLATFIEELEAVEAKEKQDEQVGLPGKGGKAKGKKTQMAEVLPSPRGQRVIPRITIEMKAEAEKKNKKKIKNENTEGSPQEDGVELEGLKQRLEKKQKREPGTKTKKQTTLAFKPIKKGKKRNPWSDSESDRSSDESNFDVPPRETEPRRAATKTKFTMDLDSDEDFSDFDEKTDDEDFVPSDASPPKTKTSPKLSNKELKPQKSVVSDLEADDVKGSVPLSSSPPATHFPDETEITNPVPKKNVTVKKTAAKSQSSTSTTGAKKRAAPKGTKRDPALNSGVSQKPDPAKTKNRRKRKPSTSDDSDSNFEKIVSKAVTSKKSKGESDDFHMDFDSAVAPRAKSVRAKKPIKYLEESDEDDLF
How it was run: (§1)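 Reactions contained 0.2 μg supercoiled pBR322 in 50 mM Tris-HCl pH 8.0, 150 mM NaCl, 10 mM MgCl2, 0.5 mM DTT, 30 μg/ml BSA, normally 2 mM ATP (1, 2 or 4 mM in ATP-competition runs). Started with 1 U human Topo II, 30 min at 37 °C, stopped with sarcosyl buffer, run on 1% agarose 1.5 h at 75 V, gel-stained and imaged under UV.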

[2] = target: T1, DNA topoisomerase 2-alpha; test: Inhibition of purified human topoisomerase 2-mediated relaxation of supercoiled pBR322 DNA at 50 uM incubated for 30 mins in presence of 1 mM ATP by agarose gel electrophoresis; how it was run: as §1
[3] = target: T1, DNA topoisomerase 2-alpha; settings: HL-60, 5 uM
[4] = target: T1, DNA topoisomerase 2-alpha; settings: HL-60, 5 uM; remark: listed apart in the source

SMILES | IC50 (A549) [µM] | inhibition (Escherichia coli) | Kb (Calf thymus DNA) [×10⁵ /M] | IC50 [1] [µM] | IC50 [2] [nM] | inhibition [3] | inhibition [4]
CCN(CC)CCCCn1c(N)c(-c2nc3ccccc3[nH]2)c2nc(C#N)c(C#N)nc21 | 5.75 |  |  |  |  |  | 
CN(C)CCCCn1c(N)c(-c2nc3ccccc3[nH]2)c2nc(C#N)c(C#N)nc21 | 8.24 | inactive | 2.8 | 16.5 | 900 | inactive | Active
